Source: ChEMBL document CHEMBL1795243, “New microtubule polymerization inhibitors comprising a nitrooxymethylphenyl group” (Bioorg Med Chem, 2011)
The source made the active and inactive calls. The rule behind the calls is not given here.

Columns and labels:
HCT-116 [1] = assay: Antiproliferative activity against human HCT116 cells after 72 hrs by cell counting kit analysis; format: functional, cell-based; conditions: HCT-116, 72 h
Summary of the method: (§1)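 Cells grown with compound for 72 h, then growth quantified by WST-1 Cell Counting Kit. Final concentrations 1, 10, 25, 50, 100 and 200 μM. All media had 10% FBS, 37 °C, 5% CO2. Read-out IC50.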

SW-620 = assay: Antiproliferative activity against human SW620 cells after 72 hrs by cell counting kit analysis; format: functional, cell-based; conditions: SW-620, 72 h; summary of the method: as §1
SW480 = assay: Antiproliferative activity against human SW480 cells after 72 hrs by cell counting kit analysis; format: functional, cell-based; conditions: SW480, 72 h; summary of the method: as §1
SK-BR-3 = assay: Antiproliferative activity against human SK-BR-3 cells after 72 hrs by cell counting kit analysis; format: functional, cell-based; conditions: SK-BR-3, 72 h; summary of the method: as §1
MCF7 = assay: Antiproliferative activity against human MCF7 cells after 72 hrs by cell counting kit analysis; format: functional, cell-based; conditions: MCF7, 72 h; summary of the method: as §1
MDA-MB-231 = assay: Antiproliferative activity against human MDA-MB-231 cells after 72 hrs by cell counting kit analysis; format: functional, cell-based; conditions: MDA-MB-231, 72 h; summary of the method: as §1
HCT-116 [2] = assay: Cell cycle arrest in human HCT116 cells assessed as accumulation at sub-G1 phase at 20 uM after 24 hrs by FACS analysis (reference value: 6.2 %); format: functional
HCT-116 [3] = assay: Cell cycle arrest in human HCT116 cells assessed as accumulation at G0/G1 phase at 20 uM after 24 hrs by FACS analysis (reference value: 76.5 %); format: functional
HCT-116 [4] = assay: Cell cycle arrest in human HCT116 cells assessed as accumulation at G2/M phase at 20 uM after 24 hrs by FACS analysis (reference value: 10.9 %); format: functional
HCT-116 [5] = assay: Cell cycle arrest in human HCT116 cells assessed as accumulation at S phase at 20 uM after 24 hrs by FACS analysis (reference value: 8.5 %); format: functional
[6] = Antiproliferative activity against human CCD-1059SK cells at 200 uM after 72 hrs by cell counting kit analysis; format: cell-based; summary of the method: as §1
HCT-116 [7] = assay: Cell cycle arrest in human HCT116 cells assessed as increase of phosphorylated histone H3 at Ser10 level at 20 to 40 uM after 24 hrs by Western blotting; format: functional, cell-based
Summary of the method: (§2)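 HCT116 (1.0×10^6/dish) serum-starved 24 h, then treated 24 h in serum-free medium (0.4% DMSO control). Lysed 1 h at 0 °C in modified lysis buffer (pH 8.0, 1% NP-40). 7.5 µg protein run on SDS-PAGE and PVDF blot, probed for phospho-histone H3 Ser10 and total H3, ECL detection. Five independent experiments.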

HCT-116 [8] = assay: Cell cycle arrest in human HCT116 cells assessed as increase of phosphorylated histone H3 at Ser10 level at 20 uM after 24 hrs using propidium iodide staining by flow cytometry (reference value: 1.4 %); format: functional
HCT-116 [9] = assay: Induction of apoptosis in human HCT116 cells at 20 uM after 48 hrs using FITC-TUNEL staining by flow cytometry (reference value: 7.3 %); format: functional
Summary of the method: (§3)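 HCT116 at 1.0×10^6 per 60 mm dish, treated 24 or 48 h (0.4% DMSO control). Floating plus adherent cells assayed with DeadEnd Fluorometric TUNEL System, and FITC-TUNEL-positive percentage read by flow cytometry. Five independent experiments.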

HCT-116 [10] = assay: Induction of apoptosis in human HCT116 cells at 20 uM after 24 hrs using FITC-TUNEL staining by flow cytometry; format: functional; summary of the method: as §3
Tubulin (Homo sapiens) [11] = biological target: T1, Tubulin (Homo sapiens) (UniProt P68371+Q9H4B7+P0DPH7+P68366+Q13509+Q71U36+P04350+Q3ZCM7+P07437+P68363+Q9BQE3+Q6PEY2+Q13885+Q9BVA1+Q9BUF5); assay: Inhibition of alpha-tubulin polymerization in human HT1080 cells assessed as disruption of microtubule structures at 10 uM after 4 hrs using Hoechst staining by fluorescence microscopic analysis; format: cell-based; conditions: HT-1080
Tubulin (Sus scrofa) = Tubulin (Sus scrofa) (UniProt P02554+P02550); assay: Inhibition of purified porcine brain tubulin polymerization at 20 uM after 100 mins by fluorescence assay
Sequence of Tubulin (Sus scrofa) (P02550 whole entry, looked up): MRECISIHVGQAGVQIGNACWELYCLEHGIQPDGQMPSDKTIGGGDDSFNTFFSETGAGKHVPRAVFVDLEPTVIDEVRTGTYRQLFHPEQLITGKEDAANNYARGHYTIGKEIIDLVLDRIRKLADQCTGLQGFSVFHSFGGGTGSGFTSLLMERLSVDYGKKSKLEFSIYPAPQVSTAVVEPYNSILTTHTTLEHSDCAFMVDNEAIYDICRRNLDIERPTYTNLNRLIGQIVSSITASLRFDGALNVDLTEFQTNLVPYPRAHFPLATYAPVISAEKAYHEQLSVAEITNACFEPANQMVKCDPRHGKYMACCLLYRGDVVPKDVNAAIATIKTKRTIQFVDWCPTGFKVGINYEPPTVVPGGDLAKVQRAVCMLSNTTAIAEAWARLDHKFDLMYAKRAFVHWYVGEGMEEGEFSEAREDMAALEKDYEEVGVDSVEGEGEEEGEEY
Sequence of Tubulin (Sus scrofa) (P02554 whole entry, looked up): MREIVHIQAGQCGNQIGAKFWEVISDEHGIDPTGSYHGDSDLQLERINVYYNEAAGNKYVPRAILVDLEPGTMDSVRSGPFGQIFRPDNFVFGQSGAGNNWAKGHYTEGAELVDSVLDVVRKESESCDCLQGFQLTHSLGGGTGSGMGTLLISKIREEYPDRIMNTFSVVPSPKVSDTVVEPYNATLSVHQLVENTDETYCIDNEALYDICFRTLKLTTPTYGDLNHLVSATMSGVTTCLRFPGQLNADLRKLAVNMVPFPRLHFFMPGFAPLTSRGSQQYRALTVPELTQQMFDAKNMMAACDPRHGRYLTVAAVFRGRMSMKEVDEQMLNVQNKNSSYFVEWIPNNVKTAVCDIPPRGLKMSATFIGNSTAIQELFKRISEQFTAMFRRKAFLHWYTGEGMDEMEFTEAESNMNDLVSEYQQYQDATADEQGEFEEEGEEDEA
Summary of the method: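 Porcine brain tubulin 2.0 mg/mL in General Tubulin Buffer with Tubulin Glycerol Buffer, GTP and DAPI. Added to compound prewarmed at 37 °C (final 2.0% DMSO, which is also the vehicle control). DAPI fluorescence (ex 340, em 460 nm) read kinetically over 100 min. Four independent experiments.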

HCT-116 [12] = assay: Antitumor activity against human HCT116 cells xenografted in nude mouse assessed as inhibition of tumor growth at 80 mg/kg, ip administered at days 0, 2, 4, 7, 9, 11, 14 and 16 measured on day 21 relative to control; format: functional; conditions: route intraperitoneal
Mus musculus = assay: Toxicity in human HCT116 cells xenografted nude mouse assessed change in body weight at 50 to 80 mg/kg, ip administered at days 0, 2, 4, 7, 9, 11, 14 and 16 measured on day 21; format: organism-based, HCT-116; parameters: dose 50-80 mg/kg, route intraperitoneal; conditions: in vivo
HCT-116 [13] = assay: Cell cycle arrest in human HCT116 cells assessed as accumulation at sub-G1 phase at 40 uM after 24 hrs by FACS analysis (reference value: 6.2 %); format: functional
HCT-116 [14] = assay: Cell cycle arrest in human HCT116 cells assessed as accumulation at G0/G1 phase at 40 uM after 24 hrs by FACS analysis (reference value: 76.5 %); format: functional
HCT-116 [15] = assay: Cell cycle arrest in human HCT116 cells assessed as accumulation at G2/M phase at 40 uM after 24 hrs by FACS analysis (reference value: 10.9 %); format: functional
HCT-116 [16] = assay: Cell cycle arrest in human HCT116 cells assessed as accumulation at S phase at 40 uM after 24 hrs by FACS analysis (reference value: 8.5 %); format: functional
HCT-116 [17] = assay: Induction of apoptosis in human HCT116 cells at 40 uM after 24 hrs using FITC-TUNEL staining by flow cytometry; format: functional; summary of the method: as §3
HCT-116 [18] = assay: Cell cycle arrest in human HCT116 cells assessed as increase of phosphorylated histone H3 at Ser10 level at 40 uM after 24 hrs using propidium iodide staining by flow cytometry (reference value: 1.4 %); format: functional
HCT-116 [19] = assay: Induction of apoptosis in human HCT116 cells at 40 uM after 48 hrs using FITC-TUNEL staining by flow cytometry (reference value: 7.3 %); format: functional; summary of the method: as §3
Tubulin (Homo sapiens) [20] = biological target: T1, Tubulin (Homo sapiens); assay: Inhibition of alpha-tubulin polymerization in human HT1080 cells assessed as disruption of microtubule structures at 100 nM after 4 hrs using Hoechst staining by fluorescence microscopic analysis; format: cell-based; conditions: HT-1080
HCT-116 [21] = assay: Cell cycle arrest in human HCT116 cells assessed as accumulation at sub-G1 phase at 150 nM after 24 hrs by FACS analysis (reference value: 6.2 %); format: functional
HCT-116 [22] = assay: Cell cycle arrest in human HCT116 cells assessed as accumulation at G0/G1 phase at 150 nM after 24 hrs by FACS analysis (reference value: 76.5 %); format: functional
HCT-116 [23] = assay: Cell cycle arrest in human HCT116 cells assessed as accumulation at G2/M phase at 150 nM after 24 hrs by FACS analysis (reference value: 10.9 %); format: functional
HCT-116 [24] = assay: Cell cycle arrest in human HCT116 cells assessed as accumulation at S phase at 150 nM after 24 hrs by FACS analysis (reference value: 8.5 %); format: functional
HCT-116 [25] = assay: Induction of apoptosis in human HCT116 cells at 150 nM after 24 hrs using FITC-TUNEL staining by flow cytometry; format: functional; summary of the method: as §3
HCT-116 [26] = assay: Cell cycle arrest in human HCT116 cells assessed as increase of phosphorylated histone H3 at Ser10 level at 150 nM after 24 hrs by Western blotting; format: functional, cell-based; summary of the method: as §2
HCT-116 [27] = assay: Cell cycle arrest in human HCT116 cells assessed as increase of phosphorylated histone H3 at Ser10 level at 150 nM after 24 hrs using propidium iodide staining by flow cytometry (reference value: 1.4 %); format: functional
HCT-116 [28] = assay: Induction of apoptosis in human HCT116 cells at 150 nM after 48 hrs using FITC-TUNEL staining by flow cytometry (reference value: 7.3 %); format: functional; summary of the method: as §3

| IC50 (HCT-116 [1]) [µM] | IC50 (SW-620) [µM] | IC50 (SW480) [µM] | IC50 (SK-BR-3) [µM] | IC50 (MCF7) [µM] | IC50 (MDA-MB-231) [µM] | Compound | also measured |
| --- | --- | --- | --- | --- | --- | --- | --- |
| 17.9 | 16.9 | 80.7 | 50.1 | > 100 | 47.7 | O=C(Oc1ccccc1)c1ccc(CO[N+](=O)[O-])cc1 |  |
| 0.6 | 0.8 | 6.9 | 0.6 | 58.1 | 0.8 | O=C(Nc1ccccc1OC(=O)c1ccc(CCl)cc1)c1ccc(CCl)cc1 |  |
| 0.6 | 0.8 | 0.8 | 0.7 | > 100 | 0.8 | O=C(Nc1ccccc1)c1ccc(CO[N+](=O)[O-])cc1 | Activity (HCT-116 [2]): 10.4%; Activity (HCT-116 [3]): 30.4%; Activity (HCT-116 [4]): 51.8%; Activity (HCT-116 [5]): 7.4%; Activity [6]: Non-toxic; Activity (HCT-116 [7]): Active; Activity (HCT-116 [8]): 46.2%; Activity (HCT-116 [9]): 24.2%; Activity (HCT-116 [10]): 4%; inhibition (Tubulin (Homo sapiens) [11]): Active; inhibition (Tubulin (Sus scrofa)): Active; T/C (HCT-116 [12]): 55%; Activity (Mus musculus): Non-toxic |
| > 100 | > 100 | > 100 | > 100 | > 100 | > 100 | O=C(Nc1ccccc1)c1ccccc1 [N-PHENYLBENZAMIDE] |  |
| 47.6 | 25.8 | 22.2 | 18.5 | > 100 | 30 | O=C(Nc1ccccc1OC(=O)c1cccc(CO[N+](=O)[O-])c1)c1cccc(CO[N+](=O)[O-])c1 |  |
| 6.2 | 7.6 | 8.4 | 6.3 | > 100 | 6.7 | O=C(Nc1cccc(OC(=O)c2ccc(CO[N+](=O)[O-])cc2)c1)c1ccc(CO[N+](=O)[O-])cc1 |  |
| 68 | 15.1 | 19.1 | 30.5 | > 100 | 14.4 | CC(=O)Oc1ccccc1C(=O)Oc1ccc(CO[N+](=O)[O-])cc1 | Activity (HCT-116 [13]): 15.3%; Activity (HCT-116 [14]): 53.7%; Activity (HCT-116 [15]): 12%; Activity (HCT-116 [16]): 18.8%; Activity (HCT-116 [17]): 4%; Activity (HCT-116 [7]): inactive; Activity (HCT-116 [18]): 1.7%; Activity (HCT-116 [19]): 3.6% |
| 19.3 | 8.4 | 13.3 | 8.2 | > 100 | 8.4 | O=C(Nc1ccccc1)c1cccc(CO[N+](=O)[O-])c1 |  |
|  |  |  |  |  |  | CC(=O)O[C@H]1C(=O)[C@@]2(C)[C@H]([C@H](OC(=O)c3ccccc3)[C@]3(O)C[C@H](OC(=O)[C@H](O)[C@@H](NC(=O)c4ccccc4)c4ccccc4)C(C)=C1C3(C)C)[C@]1(OC(C)=O)CO[C@@H]1C[C@@H]2O | inhibition (Tubulin (Homo sapiens) [20]): inactive |
| 1.2 | 0.8 | 0.9 | 0.7 | 54.3 | 0.8 | O=C(Nc1ccccc1)c1ccc(CCl)cc1 |  |
|  |  |  |  |  |  | CC[C@]1(O)C[C@H]2CN(CCc3c([nH]c4ccccc34)[C@@](C(=O)OC)(c3cc4c(cc3OC)N(C=O)[C@H]3[C@@](O)(C(=O)OC)[C@H](OC(C)=O)[C@]5(CC)C=CCN6CC[C@]43[C@@H]65)C2)C1 [VINCRISTINE] | Activity (HCT-116 [21]): 23%; Activity (HCT-116 [22]): 35.9%; Activity (HCT-116 [23]): 28.6%; Activity (HCT-116 [24]): 12.5%; Activity (HCT-116 [25]): 4%; Activity (HCT-116 [26]): Active; Activity (HCT-116 [27]): 25.3%; Activity (HCT-116 [28]): 31.6%; inhibition (Tubulin (Homo sapiens) [20]): Active |
| 0.7 | 0.8 | 3.8 | 0.7 | > 100 | 1.4 | O=C(Nc1ccccc1OC(=O)c1ccc(CO[N+](=O)[O-])cc1)c1ccc(CO[N+](=O)[O-])cc1 | Activity (HCT-116 [2]): 11%; Activity (HCT-116 [3]): 52.4%; Activity (HCT-116 [4]): 29.3%; Activity (HCT-116 [5]): 7.3%; Activity [6]: Non-toxic; Activity (HCT-116 [7]): Active; Activity (HCT-116 [8]): 26.4%; Activity (HCT-116 [9]): 36.4%; Activity (HCT-116 [10]): 4%; inhibition (Tubulin (Homo sapiens) [11]): Active; inhibition (Tubulin (Sus scrofa)): Active |
| > 100 | > 100 | > 100 | > 100 | > 100 | > 100 | O=C(Nc1ccccc1NC(=O)c1ccc(CO[N+](=O)[O-])cc1)c1ccc(CO[N+](=O)[O-])cc1 |  |
| > 100 | > 100 | > 100 | > 100 | > 100 | > 100 | CCc1ccc(C(=O)Nc2ccccc2)cc1 |  |
| 24.8 | > 100 | > 100 | 9.8 | > 100 | > 100 | O=C(Nc1ccccc1)c1ccc(CO)cc1 |  |
